Test results from ChEMBL document CHEMBL1141303, “Macrolactins O-R, glycosylated 24-membered lactones from Bacillus sp. AH159-1” (J Nat Prod, 2007).
≈ marks a conversion by molar mass, not a printed value.

Columns and labels:
Peptide deformylase = target: T1, Peptide deformylase (Staphylococcus aureus subsp. aureus Mu50, UniProt P68825); assay: Inhibition of Staphylococcus aureus peptide deformylase
T1 sequence (P68825 whole entry): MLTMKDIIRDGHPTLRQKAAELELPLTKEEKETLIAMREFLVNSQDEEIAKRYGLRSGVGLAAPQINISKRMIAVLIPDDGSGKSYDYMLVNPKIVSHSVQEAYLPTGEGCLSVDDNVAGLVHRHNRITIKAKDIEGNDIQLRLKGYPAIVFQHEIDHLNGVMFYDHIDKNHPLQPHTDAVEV

Escherichia coli = assay: Antibacterial activity against Escherichia coli KCTC 1924 after 18 hrs by microdilution method; assay type: functional; conditions: KCTC 1924, 18 h
Procedure, shortened: (§1)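 Broth microdilution assay. The minimum restrictive concentration (MRC) was taken as the lowest concentration that reduced growth by at least 50%.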

Bacillus subtilis = assay: Antibacterial activity against Bacillus subtilis KCTC 1021 after 18 hrs by microdilution method; assay type: functional; procedure, shortened: as §1
Staphylococcus aureus = assay: Antibacterial activity against Staphylococcus aureus RN4220 after 18 hrs by microdilution method; assay type: functional; procedure, shortened: as §1

C[C@@H]1CCC/C=C/CCC(=O)C[C@@H](O)C/C=C\C=C\[C@@H](O[C@H]2O[C@@H](CO)[C@H](O)[C@@H](O)[C@@H]2O)C/C=C/C=C\C(=O)O1 [MACROLACTIN O]
IC50 (Peptide deformylase): 53.5 µM
MIC (Escherichia coli): 100 µg/mL (≈ 177 µM)
MRC (Bacillus subtilis): 100 µg/mL
MRC (Staphylococcus aureus): 100 µg/mL

C[C@@H]1CCC/C=C\C=C\[C@H](O)C[C@@H](O)C/C=C\C=C\[C@@H](O[C@H]2O[C@@H](CO)[C@H](O)[C@@H](O)[C@@H]2O)C/C=C/C=C\C(=O)O1 [MACROLACTIN Q]
IC50 (Peptide deformylase): 12.1 µM
MIC (Escherichia coli): 100 µg/mL (≈ 177 µM)
MRC (Bacillus subtilis): 100 µg/mL
MRC (Staphylococcus aureus): 100 µg/mL

C[C@@H]1CCC/C=C/C=C/[C@H](O)C[C@@H](O)C/C=C/C=C/[C@@H](O[C@H]2O[C@@H](CO)[C@H](O)[C@@H](O)[C@@H]2O)C/C=C/C=C\C(=O)O1 [MACROLACTIN R]
IC50 (Peptide deformylase): 61.5 µM
MIC (Escherichia coli): 100 µg/mL (≈ 177 µM)
MRC (Bacillus subtilis): 100 µg/mL
MRC (Staphylococcus aureus): 100 µg/mL

CC[C@@H]1CCC/C=C/C=C/[C@H](O)C[C@@H](O)C/C=C\C=C\[C@@H](O[C@H]2O[C@@H](CO)[C@H](O)[C@@H](O)[C@@H]2O)C/C=C/C=C\C(=O)O1 [MACROLACTINN P]
IC50 (Peptide deformylase): 57.7 µM
MIC (Escherichia coli): 100 µg/mL (≈ 173 µM)
MRC (Bacillus subtilis): 100 µg/mL
MRC (Staphylococcus aureus): 100 µg/mL
